Bioassay records: PubChem BioAssay, The Scripps Research Institute Molecular Screening Center
UHRF1 MBD2 ctr = UHRF1 methylated DNA binding inhibitors, primary screen, counter-screen for MBD2 inhibitor project, biochemical, TR-FRET, human UHRF1, single concentration | 370,000 tested, 0.75% active | inhibition, % at 4.4 µM | AID 687016, 2013 | UHRF1 binding to methylated oligo; in the data active = inhibition above about 21%;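 also: UHRF1 SRA domain binding a hemimethylated CpG hairpin DNA probe; 0% = median of test compound wells and 100% = reference inhibitor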
HCV core dimer = inhibitors of HCV core protein dimerization, primary screen, biochemical, TR-FRET, high-throughput | 300,000 tested, 0.33% active | inhibition, % at 5 µM | TR-FRET GST/Flag-core106 dimerization, 1536-well;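 active = inhibition above the mean of all tested compounds plus 3 SD, set per screening campaign, cut at about 45% in these data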
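test system = GST/Flag-tagged HCV core106 proteins | probe or stimulus = Eu donor and XL665 acceptor anti-tag antibodies | times = compound-protein-antibody incubation 4 h at 22.5 °C | signal = TR-FRET, excitation 340 nm, emission 617 and 671 nm | measure = percent inhibition of core106 dimerization signal | controls = wells lacking GST-core106 and wells with excess unlabelled core106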
TDP2 inh = human TDP2 enzyme inhibitors, primary screen, biochemical, epi absorbance, recombinant enzyme; Tyrosyl-DNA phosphodiesterase 2 (Homo sapiens), O95551; T5PNP hydrolysis, p-nitrophenol absorbance 415 nm; inhibition, % at 12.8 µM; 370,000 tested, 0.34% active; AID 720702, 2013;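 active = inhibition above the mean of all tested compounds plus 3 SD, set per campaign, cut at about 25% in these data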;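 also: 0% = DMSO with enzyme and 100% = buffer with substrate but no TDP2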
Target sequence (O95551 whole entry, looked up): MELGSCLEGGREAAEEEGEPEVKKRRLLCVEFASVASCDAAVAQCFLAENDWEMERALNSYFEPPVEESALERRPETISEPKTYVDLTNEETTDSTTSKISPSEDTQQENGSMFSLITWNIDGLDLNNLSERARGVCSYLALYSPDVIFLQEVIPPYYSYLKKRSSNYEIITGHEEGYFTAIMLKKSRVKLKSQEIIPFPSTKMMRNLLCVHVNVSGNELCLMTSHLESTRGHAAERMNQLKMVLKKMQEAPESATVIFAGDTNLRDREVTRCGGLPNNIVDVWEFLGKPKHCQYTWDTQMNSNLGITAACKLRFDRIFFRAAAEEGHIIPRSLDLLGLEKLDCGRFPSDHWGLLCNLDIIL
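System – recombinant human TDP2 · Quantity – TDP2 enzyme at 120 nM final · Doses – single concentration, 12.8 µM nominal, with 1% DMSO · Incubation – 2 h at 37 °C · Measured by – epi absorbance of p-nitrophenol freed from T5PNP by hydrolysis · Read-out – % inhibition relative to enzyme-containing and enzyme-free wells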
MBD2 inh = inhibitors of MBD2 binding to methylated DNA, primary screen, biochemical, TR-FRET, DNA-binding domain, human. Methyl-CpG-binding domain protein 2 (Homo sapiens), Q9UBB5. inhibition, % at 4.4 µM. MBD2 binding to methylated oligonucleotide. 370,000 tested, 0.31% active; in the data active = inhibition above about 13%
LEDGF integ inh = blockers of LEDGF/p75-dependent integrase strand transfer – biochemical, TR-FRET, high throughput, primary screen | HIV-1 integrase (with human LEDGF/p75) | TR-FRET IN-LEDGF/p75 DNA integration, Eu/Cy5 | inhibition, % at 3.7 µM | 370,000 tested, 0.64% active | AID 743269, 2014;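 active = inhibition above the screen-wide mean plus 3 SD, cut at about 13% in these data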;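 also: signal is the Cy5 over europium emission ratio at 671 and 618 nm; 0% = plate median of compound wells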
* marks the source's active call; other numbers are inactive results; nt = no result shown. Most compounds without a hit are left out; they make up all but 1.8% or so of the library.

SMILES	UHRF1 MBD2 ctr	HCV core dimer	TDP2 inh	MBD2 inh	LEDGF integ inh
COc1cc(CNC2CCCC2)c(Br)cc1OC1CCCC1	30*	-1	-5	0	-4
CCOc1ccc2ccccc2c1/C=N/NC(=O)CNC(=O)c1ccccc1F	-2	1	-11	-7	1
CC[C@H](C)/C=C(C)/C=C/c1cc2c(cn1)C(=O)[C@@](C)(OC(C)=O)C(O)=C2Cl	0	nt	-3	1	3
Cc1cc(=O)[nH]c(SCC(=O)Nc2ccc(C(=O)O)cc2)n1	4	2	-4	1	-4
Cc1ccc(C(=O)O)cc1-c1ccc(/C=C2\SC(=O)N(CC(=O)Nc3ccccc3)C2=O)o1	22*	12	12	6	3
CCS(=O)(=O)N1Cc2ccccc2CC1C(=O)Nc1nnc(SCc2c(Cl)cccc2Cl)s1 (configuration not stated)	-2	21	1	0	-3
CC(=O)Nc1ccc(NC2=C/C(=N/S(=O)(=O)c3cccs3)c3ccccc3C2=O)cc1	3	4	77*	-6	50*
Clc1cccc(Cc2c(C3CCCCC3)nc3c4ccccc4ccn23)c1	24*	nt	7	3	6
Cc1ccc(S(=O)(=O)Nc2ccc3c4c(cccc24)CC3)c(C)c1	2	17	3	2	1
C#CCN1CC(N(C)CCOC(=O)c2ccc(OC)c(OC)c2)CS1(=O)=O (configuration not stated)	-1	nt	6	-3	-1
COc1ccc(-c2nnc(SCc3c(F)cccc3F)n2N)cc1	2	nt	-4	-7	-1
Nn1c(SCC(=O)N2CCOCC2)nnc1-c1cc(-c2ccc(F)cc2)n[nH]1	-3	nt	-11	-3	-2
CCOC(=O)C1CCN(CC(O)COCc2ccc(Cl)cc2)CC1 (configuration not stated)	-3	-2	7	3	-1
Cc1cccc(N2CSC3=C(C#N)C(c4ccc(C)o4)CC(=O)N3C2)c1 (configuration not stated)	nt	84*	nt	nt	nt
COc1cccc(/C=N/NC(=O)c2nc(-c3ccccc3)cc(-c3ccccc3)n2)c1	-2	50*	0	-6	0
CC1=Nc2nc(N3CCCCC3)c(C#N)c3c4c(nc(c23)N1)N(c1ccc(C(C)C)cc1)C(=O)C4	14	46*	1	2	-1
COc1ccc(S(=O)(=O)N2CCC(C(=O)Nc3nccs3)CC2)cc1	30*	8	0	-4	-2
O=C(O)C1CCN(C(=O)c2cccc3ccccc23)CC1	30*	3	4	-5	-1
O=C(Nc1c(-c2ccccc2)[nH][nH]c1=O)c1ccco1	63*	nt	24	1	4
COc1ccccc1NC1=C(N2CCCCC2)C(=O)c2ccccc2C1=O	nt	12	nt	nt	nt
Cc1cc(OCC(=O)Nc2nnc(C3CC3)s2)ccc1C(C)C	0	nt	5	2	-3
Cc1ccc(S(=O)(=O)c2c(N)n(-c3ccccc3)c3nc4ccccc4nc23)cc1	-4	16	-10	1	-3
O=C1c2cccc(O)c2C(=O)c2c(O)cc(CO)cc21	nt	-4	nt	nt	nt
COCc1cc(C)nc(OCC(=O)N/N=C/c2ccc(C)cc2)c1C#N	0	0	0	-1	-2
COc1ccc(C(C(=O)N(C)C2CCCC2)N(Cc2ccc(F)cc2)C(=O)c2ccc3ccccc3c2)cc1OC (configuration not stated)	2	nt	1	4	-1
SMILES	UHRF1 MBD2 ctr	HCV core dimer	TDP2 inh	MBD2 inh	LEDGF integ inh
Cc1cccc(C(=O)N[C@H](C(=O)OCc2cc(=O)n3c(n2)sc2ccccc23)C(C)C)c1	20	49*	-3	12	4
Cc1cccc(Sc2ccc([N+](=O)[O-])cc2[N+](=O)[O-])n1	28*	2	-8	-2	-2
Cc1ccc(C)n1-c1cccc(N)c1	nt	64*	nt	nt	nt
Cc1nc(Cl)c(C(=O)NC(C)(C)C)c(C)c1Cl	47*	-14	2	4	-4
O=C(Cn1cc(COc2ccc(C(=O)c3ccccc3)cc2)nn1)c1ccc(O)cc1	22*	nt	-9	10	-1
Cc1ccc(C(=O)N(C)[C@H]2C[C@H]3c4[nH]c5c(-c6cccc(C)c6)cccc5c4CCN3C[C@H]2[C@H](C)O)cc1	-4	nt	2	0	-5
Cc1[nH]n(-c2ccccc2)c(=O)c1/C=N/N1CCOCC1	-7	-8	17	-6	2
O=C(c1ccc(F)cc1)C1CCN(C(=O)c2ccncc2)CC1	80*	-1	7	-6	0
CC1OC(Nc2ccc(N=Nc3ccccc3)cc2)C(O)C(O)C1O (configuration not stated)	-3	-15	-6	-7	-5
O=C1C=C(Nc2ccc(F)cc2)c2ccccc2C1=O	-6	nt	19	-18	8
CCOc1ccccc1N(CC(=O)NC1CCCCC1)C(=O)c1nsc(Cl)c1Cl	22*	3	7	2	1
O=C(O)COc1ccc(/C=N/NC(=O)c2ccc(-c3csc(Nc4ccc(Cl)cc4)n3)cc2)cc1	21*	nt	2	10	-2
O=c1nc(/C=C/c2cc([N+](=O)[O-])ccc2Cl)cc(C(F)(F)F)[nH]1	-1	-3	11	-2	0
CN(C)CC(=O)N[C@H]1C[C@@H]2O[C@@H](CO)CC[C@@H]2O[C@@H]1CCc1ccc(C2=CCCCC2)cc1	1	nt	3	-4	0
CCOC(=O)/C=C(\C)Sc1cc(O)c2ccccc2c1O	7	nt	59*	-4	29*
O=C(/C=C/c1ccc(Br)o1)OCc1nc2ccsc2c(=O)[nH]1	nt	75*	nt	nt	nt
COc1ccc(-n2c(SCC(=O)Nc3cc(C)c(NC(=O)c4ccccc4)cc3OC)nnc2-c2ccccc2F)cc1	2	nt	-9	5	0
O=C(COc1cccnc1[N+](=O)[O-])N1CCN(C(=O)c2ccco2)CC1	25*	-1	-4	4	-6
COC(=O)[C@]12C[C@H](CC(=O)NCCCCc3ccccc3)C(=O)N(Cc3ccc(Cl)cc3Cl)C1=C[C@H](C(C)(C)C)O[C@@H]2C	1	nt	-2	-3	-1
Cc1cc(C)n(/C(=C/N(C)C)C(=O)c2ccccc2)n1	0	-12	-4	-4	6
COc1ccc2c(c1OC)CN(C)CCc1cc3c(cc1C(=O)C2)OCO3	21*	3	13	13	6
CCOC(=O)c1c(-c2ccc(C)o2)csc1NC(=O)COC(=O)c1ccc(NC(N)=O)cc1	-1	49*	5	-3	-2
